This is a sample that favours compounds with a hit; in the whole collection about 0.95% have one here.
HSV augment: enhancers of HSV replication in host cells, fold increase, host cell viability | AID 1956, 2009 | maximum fold increase | 0.005% of 220,000 active | HSV replication augmentation in cells; in the data active = maximum fold increase above about 1.5; inconclusive = no clear call, values can overlap the other calls; tested in PC3 cells
Arbovirus anti: antivirals against arbovirus infection, primary screen, cell-based, full library, 10K replicate subset | arbovirus infection cell-based antiviral screen | inhibition, % at 10 µM | 0.37% of 200,000 active | AID 1251, 2008; in the data active = inhibition above about 30%
NCF1 inh: p47phox/p22phox peptide binding inhibitors, primary screen, biochemical, uHTS, NADPH oxidase regulatory subunit; inhibition, % at 24.7 µM; Neutrophil cytosol factor 1 (Homo sapiens), P14598; fluorescence polarization, 2 h; AID 1274, 2008; 0.53% of 220,000 active;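 active = inhibition above about 30%, limit read from the data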;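 also: 0% = p47phox with labelled peptide and 100% = labelled peptide alone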
Furin inhibitor: human furin inhibitors, primary screen, biochemical, fluorescence intensity; P09958; purified furin, fluorogenic substrate cleavage; inhibition, % at 20 µM or 30 µM; 0.061% of 220,000 active; AID 463115, 2010; in the data active = inhibition above about 25%
Target sequence (P09958 108-714 limits assumed): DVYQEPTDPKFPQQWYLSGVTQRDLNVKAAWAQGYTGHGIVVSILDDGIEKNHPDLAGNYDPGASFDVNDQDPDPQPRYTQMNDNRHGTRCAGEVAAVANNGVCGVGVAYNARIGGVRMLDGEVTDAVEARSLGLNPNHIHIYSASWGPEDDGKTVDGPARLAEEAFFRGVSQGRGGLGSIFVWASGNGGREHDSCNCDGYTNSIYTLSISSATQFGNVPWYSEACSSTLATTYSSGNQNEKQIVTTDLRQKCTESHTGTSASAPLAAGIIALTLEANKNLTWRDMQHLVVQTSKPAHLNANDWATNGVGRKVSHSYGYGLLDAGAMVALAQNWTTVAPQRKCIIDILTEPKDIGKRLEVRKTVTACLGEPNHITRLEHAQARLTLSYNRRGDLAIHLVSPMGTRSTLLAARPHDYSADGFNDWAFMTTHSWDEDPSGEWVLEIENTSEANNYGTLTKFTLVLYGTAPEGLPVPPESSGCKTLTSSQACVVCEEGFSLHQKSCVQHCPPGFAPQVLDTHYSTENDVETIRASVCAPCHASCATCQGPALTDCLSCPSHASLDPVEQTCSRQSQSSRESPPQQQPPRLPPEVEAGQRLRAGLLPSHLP
ABCG2 block: ABCG2 efflux pump inhibitors, primary screen, multiplex with ABCB1, IgMXP3 cells, flow cytometry | JC-1 efflux | inhibition, % at 6.6 µM | 0.1% of 190,000 active | Broad substrate specificity ATP-binding cassette transporter ABCG2 (Homo sapiens), Q9UNQ0 | AID 1325, 2008;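 active = inhibition above 80%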;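 also: 0% = DMSO and 100% = nicardipine control wells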
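Assay system – ABCG2 IgMXP3 and barcoded ABCB1 CCRF-Adr cell mix · Input – 3 million cells/mL in well · Reagent – JC-1 fluorescent substrate · Compound – single test compound dose, 6.6 µM final · Timing – 10 min exposure at 25 °C with rotation, no wash · Detection – flow cytometry of retained JC-1 fluorescence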
ABCB1 block: ABCB1 efflux pump inhibitors, primary screen, cell-based, multiplex, flow cytometry, ABCG2 counter-screen | ATP-dependent translocase ABCB1 (Homo sapiens), P08183 | CCRF-Adr cells, JC-1 efflux | inhibition, % at 6.6 µM | 0.067% of 190,000 active; in the data active = inhibition above about 40%;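 also: 0% = vehicle and 100% = reference inhibitor; higher value means more JC-1 retained so stronger ABCB1 efflux block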
ABCB1 single pt: ABCB1 efflux pump inhibitors, confirmation, cell-based, single point, ABCG2 counter-screen; inhibition, % at 6.6 µM; 7% of 270 active; shares compounds with ABCG2 block; CCRF-Adr cells, JC-1 efflux, flow cytometry;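 active = inhibition of pump activity above 50%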;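 also: 0% = DMSO and 100% = nicardipine full pump inhibition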
ABCG2 single pt: ABCG2 efflux pump inhibitors, confirmation, single point, IgMXP3 cells, ABCB1 counter-screen paired | inhibition, % at 6.6 µM | 6% of 270 active | AID 1453, 2008 | JC-1 efflux, flow cytometry | shares compounds with ABCG2 block;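 active = inhibition above 50%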;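 also: 0% = DMSO wells and 100% = nicardipine pump inhibitor wells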
IgMXP3 autofluor: compound autofluorescence in ABCG2-expressing IgMXP3 cells, confirmation, artefact control for ABC transporter inhibitor project, cell-based, 488/530 nm, flow cytometry | shares compounds with ABCG2 block | compound autofluorescence 488/530 nm; hits give high values | fluorescence at 6.6 µM | 30% of 270 active | AID 1480, 2009;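 active = fluorescence in ABCG2-expressing cells above the plate's control-well mean plus 3 SD, cut at about 15 in these data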;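 also: median cell fluorescence with compound minus that of DMSO-treated control cells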
CCRF-Adr fluor: compound autofluorescence in ABCB1-expressing CCRF-Adr cells, confirmation, artefact control for ABC transporter inhibitor project, cell-based, 488/530 nm, flow cytometry; shares compounds with ABCG2 block; fluorescence at 6.6 µM; compound autofluorescence 488/530 nm; hits give high values; 30% of 270 active; AID 1483, 2009;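 active = fluorescence beyond the plate control mean plus 3 SD, with a fluorescence-to-maximum score over 2, cut at about 25 in these data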
Starred values were filed as active, the others as inactive; i = inactive; ? = inconclusive; . = not tested or not shown.

SMILES	HSV augment	Arbovirus anti	NCF1 inh	Furin inhibitor	ABCG2 block	ABCB1 block	others
Cn1c(O)c(/C=C2\N=c3ccccc3=C2CCNC(=S)NC2CC2)c(=O)n(C)c1=O	i	.	39*	-7	.	.
O=C1NC(=O)N(Cc2ccc(F)cc2)C(=O)/C1=C\c1ccc(N2CCCC2)cc1	i	.	193*	-11	.	.
O=C1NC(=O)C(=Cc2ccc(N3CCOCC3)o2)C(=O)N1	i	2	58*	11	2	1
CC(C)=CCC12CN3CCN(CC(C3)C1=O)C2	i	10	-61	-12	107*	4	ABCB1 single pt=-3;ABCG2 single pt=7;IgMXP3 autofluor=2.8;CCRF-Adr fluor=19
CSc1ccc(C(c2c(O)c3ccccc3oc2=O)c2c(C)n(C)n(-c3ccccc3)c2=O)cc1 (centres undefined)	i	1	-12	-32	-3	0
COc1ccc(C)cc1NC(=O)N1CCC2(CC1)OCCO2	i	3	-2	-20	4	0
O=c1c2ccccc2nc(-c2ccc(Cl)cc2Cl)n1-c1nccs1	i	12	-4	-25	1	0
O=C1NC(=O)N(c2ccc(F)cc2)C(=O)/C1=C/c1ccc(N2CCOCC2)cc1	i	4	-13	-2	1	0
Nc1nonc1-n1nnc(C(=O)N/N=C/c2ccc(OCc3ccc(F)cc3)cc2)c1COc1ccccc1	i	.	-12	-21	.	.
Clc1ccccc1CN1CCN(c2cccc3[nH]ccc23)CC1	i	.	-4	-33	.	.
CCN(CC)c1ccc(/C=C2/C(=O)NC(=O)N(Cc3ccco3)C2=O)cc1	?	6	168*	-1	-23	-1
CCOc1ccc(-n2c(O)c(N=Nc3c(C)n(C)n(-c4ccccc4)c3=O)c(=O)[nH]c2=O)cc1	i	.	-6	25*	.	.
O=C(N/N=C/c1c(O)n(Cc2ccccc2)c(=O)[nH]c1=O)c1ccccc1O	i	58*	-30	-4	2	0
CC(=O)OC1N=C(c2ccccc2Cl)c2cc(Br)ccc2NC1=O (centres undefined)	i	.	-7	-19	.	.
O=C(c1ccc(Cl)cc1)C1CCCN(Cc2cccc3ncccc23)C1 (centres undefined)	i	1	-9	-19	5	6
C1=C(c2ccccc2)CCNC1	i	.	-7	-15	.	.
O=C(c1ccc(Cl)cc1)C1CCCN(Cc2ccc3nonc3c2)C1 (centres undefined)	i	23	48*	-27	7	1
Cc1c(N=Nc2c(O)[nH]c(=S)[nH]c2=O)c(=O)n(-c2ccccc2)n1C	i	0	-48	16	-7	-1
c1ccc(P(c2ccccn2)c2ccccn2)cc1	i	0	-2	-14	1	0
Cc1c(C(c2ccc(Br)cc2)c2c(O)c3ccccc3oc2=O)c(=O)n(-c2ccccc2)n1C (centres undefined)	i	1	53*	-19	-2	1
OC(c1ccc(F)cc1)(c1ccc(F)cc1)[C@@H]1CCCN1	i	0	43*	-16	3	1
CC(=O)NCC(=O)Nc1ccc(Br)cc1C(=O)c1ccccc1	i	.	-12	-16	.	.
COc1ccc(Cn2c(O)c(/C=N/NC(=O)c3ccccc3O)c(=O)[nH]c2=O)cc1	i	28	-25	4	-12	-5
C#CCN1C(=O)S/C(=C\c2ccc(N3CCOCC3)cc2C)C1=O	i	-5	-8	-1	8	2
c1ccc(-c2ccc(-c3n(-c4ccccn4)c4ccccc4[n+]3-c3ccccn3)cc2)cc1	i	1	34*	-35	10	2
SMILES	HSV augment	Arbovirus anti	NCF1 inh	Furin inhibitor	ABCG2 block	ABCB1 block	others
CCN(CC)CC(=O)Nc1ccc(Cl)cc1C(=O)c1ccccc1	i	-16	-7	-16	5	1
CC(=O)OC1N=C(c2ccccc2)c2cc(Br)ccc2N(C)C1=O (centres undefined)	.	-6	32*	-24	2	1
COc1cc(/C=C/C(=O)c2c(O)n(CCc3ccccc3)c(=O)[nH]c2=O)ccc1O	i	46*	-74	2	0	1
COc1ccccc1N(CC(=O)NC1CCCCC1)C(=O)c1cnn(C(C)C)c1	i	0	33*	-28	6	1
CCOC(=O)c1c(C)[nH]c(C(=O)C(C)N2CCCC2)c1C (centres undefined)	i	-6	2	-27	2	0
Cc1ccn2nc(S(=O)(=O)Nc3c(F)cccc3F)nc2n1	i	2	0	-18	4	1
Cc1ccc(-c2nc(N3CCOCC3)s[n+]2-c2ccccc2)cc1	i	1	38*	-8	5	1
C=CCOc1ccc(CC2C(=O)N(C)C(=O)N(C)C2=O)cc1	i	-3	-15	-10	1	0
CCN(CC)c1ccc(/C=C2\C(=O)NC(=O)N(CC3CCCO3)C2=O)cc1 (centres undefined)	i	5	-116	1	-4	0
Cc1ccc(C2N(c3ccccn3)C(=O)C3CCCN32)o1 (centres undefined)	i	-3	3	-13	1	0
C=CCN1C(=O)/C(=C/c2ccc(N3CCOCC3)o2)C(=O)NC1=S	?	-1	-222	-5	-3	0
Cc1ccc(CC2C(=O)N(C)C(=O)N(C)C2=O)s1	i	81*	-7	-23	1	0
Cc1[nH]c2ccccc2c1C1=CCNCC1	i	46*	-17	-20	0	0
CN(C)c1ccc(/C=C2/C(=O)NC(=O)N(Cc3ccco3)C2=O)cc1	.	3	78*	-12	-5	-1
Cc1ccccc1-n1c(O)c(C=Nc2ccc3c(c2)OCO3)c(=O)[nH]c1=O	?	-17	-11	27*	2	1
O=C(N/N=C/c1c(O)n(Cc2ccc(F)cc2)c(=O)[nH]c1=O)c1ccccc1O	i	55*	-15	-7	-3	-1
O=C(N/N=C/c1c(O)n(CCc2ccccc2)c(=O)[nH]c1=O)c1ccncc1	i	32*	-21	2	-2	-2

Screening data deposited in PubChem by several laboratories.
